{"data": "Published values gathered from unrelated publications", "target": "Tyrosine-protein kinase receptor TYRO3 (TYRO3, Homo sapiens, UniProt Q06418)", "Residues used in one study (Q06418 1-890)": "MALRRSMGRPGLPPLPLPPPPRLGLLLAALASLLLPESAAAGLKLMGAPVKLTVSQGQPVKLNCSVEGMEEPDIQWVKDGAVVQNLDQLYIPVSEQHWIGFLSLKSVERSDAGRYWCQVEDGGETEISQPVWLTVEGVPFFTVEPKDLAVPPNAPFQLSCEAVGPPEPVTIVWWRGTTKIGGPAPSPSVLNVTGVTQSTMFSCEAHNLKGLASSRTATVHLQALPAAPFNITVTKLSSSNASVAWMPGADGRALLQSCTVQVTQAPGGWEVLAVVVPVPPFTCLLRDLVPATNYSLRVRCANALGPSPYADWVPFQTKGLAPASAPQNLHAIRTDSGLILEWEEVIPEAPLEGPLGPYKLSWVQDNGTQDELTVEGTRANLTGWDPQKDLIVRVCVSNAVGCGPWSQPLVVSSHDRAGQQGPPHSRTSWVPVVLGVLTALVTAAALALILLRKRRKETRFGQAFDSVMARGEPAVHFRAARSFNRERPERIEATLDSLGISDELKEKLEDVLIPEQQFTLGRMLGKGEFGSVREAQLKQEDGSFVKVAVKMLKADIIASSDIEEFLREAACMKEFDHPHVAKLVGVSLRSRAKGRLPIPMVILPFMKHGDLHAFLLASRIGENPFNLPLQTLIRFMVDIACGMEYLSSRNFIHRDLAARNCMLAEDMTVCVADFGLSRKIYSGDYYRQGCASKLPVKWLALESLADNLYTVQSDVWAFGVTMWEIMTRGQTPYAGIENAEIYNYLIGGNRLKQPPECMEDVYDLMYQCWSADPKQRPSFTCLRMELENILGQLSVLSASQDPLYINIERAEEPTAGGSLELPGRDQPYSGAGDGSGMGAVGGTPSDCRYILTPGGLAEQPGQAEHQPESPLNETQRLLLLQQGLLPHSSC", "note": "Protocols differ between the studies behind these lines."}
{"Compound": "NS(=O)(=O)c1cc(NC(=O)C2(c3ccccc3Cl)CC2)ccc1Oc1cccc(Cl)c1", "observed": "cell-free assay", "technique": "competition with immobilised ligand", "concentration": "1 µM", "remaining binding": "100%"}
{"Compound": "O=C(c1ccc(Nc2ncc(Cl)c(-c3ccc(Cl)s3)n2)cc1)N1CCC(N2CCCC2)CC1", "observed": "binding", "technique": "competition with immobilised ligand", "concentration": "1 µM", "remaining binding": "57%"}
{"Compound": "O=c1nc(-c2ccccn2)sc2ccccc12", "observed": "cell-free assay", "technique": "competition with immobilised ligand", "concentration": "1 µM", "remaining binding": "80%"}
{"Compound": "O=C(NCCCN1CCOCC1)c1ccc(Nc2nccc(-c3cc4ccccc4s3)n2)cc1", "observed": "binding", "technique": "competition with immobilised ligand", "concentration": "1 µM", "remaining binding": "90%"}
{"Compound": "C[C@H]1CCN(c2nccc(-c3cnn4ncccc34)n2)C1", "observed": "binding", "concentration": "1 µM", "remaining binding": "100%"}
{"Compound": "CNC(=O)c1ccc(Nc2ncc(C(F)(F)F)c(NCc3nccnc3N(C)S(C)(=O)=O)n2)cc1", "observed": "cell-free assay", "technique": "competition with immobilised ligand", "concentration": "0.1 µM", "remaining binding": "100%"}
{"Compound": "c1cnn2ncc(-c3ccnc(N4CCC45COC5)n3)c2c1", "observed": "binding", "concentration": "1 µM", "remaining binding": "73%"}
{"Compound": "Nc1ncc2c(n1)-c1c([nH]c3ccc(C#CC4CC4)cc13)CCCC2", "observed": "binding", "technique": "competition with immobilised ligand", "concentration": "1 µM", "remaining binding": "100%"}
{"Compound": "CCN1CCN(Cc2ccc(C(=O)Nc3ccc(C)c(Oc4ccc5c(c4)CC(=O)N5)c3)cc2C(F)(F)F)CC1", "observed": "binding", "technique": "competition with immobilised ligand", "concentration": "1 µM", "remaining binding": "100%"}
{"Compound": "O=C(c1ccc(Nc2ncc(Cl)c(-c3cc4ccccc4s3)n2)cc1)N1CCC(N2CCCC2)CC1", "observed": "binding", "technique": "competition with immobilised ligand", "concentration": "1 µM", "remaining binding": "44%"}
{"Compound": "COc1ncc2cc3ccccc3nc2c1C#N", "observed": "cell-free assay", "technique": "competition with immobilised ligand", "concentration": "5 µM", "remaining binding": "96%"}
{"Compound": "Cn1nc(C(=O)NCc2ccc(C(=O)O)cc2)cc1-c1ccc2[nH]ccc2c1", "observed": "cell-free assay", "technique": "competition with immobilised ligand", "concentration": "0.1 µM", "remaining binding": "100%"}
{"Compound": "F[C@@H]1CCN(c2nccc(-c3cnn4ncccc34)n2)C1", "observed": "binding", "concentration": "1 µM", "remaining binding": "89%"}
{"Compound": "O=C(NCC1CCOCC1)c1n[nH]cc1NC(=O)c1c(F)cccc1F", "observed": "binding", "technique": "competition with immobilised ligand", "concentration": "1 µM", "remaining binding": "99%"}
{"Compound": "COc1cnc(Nc2cccc(S(N)(=O)=O)c2)nc1N1CCN(c2ccccc2)CC1", "observed": "binding", "technique": "competition with immobilised ligand", "concentration": "1 µM", "remaining binding": "72%"}
{"Compound": "CN(c1nccc(-c2cnn3ncccc23)n1)C1CC1", "observed": "binding", "concentration": "1 µM", "remaining binding": "83%"}
{"Compound": "CCC(=N\\O)/C(C)=C/c1ccc(F)cc1", "observed": "cell-free assay", "technique": "competition with immobilised ligand", "concentration": "1 µM", "remaining binding": "100%"}
{"Compound": "COc1cnc(Nc2cccc(S(N)(=O)=O)c2)nc1N1CCN(c2ccccc2)C(=O)C1", "observed": "binding", "technique": "competition with immobilised ligand", "concentration": "1 µM", "remaining binding": "100%"}
{"Compound": "Cc1c(NC(=O)c2cc(C(N)=O)nc3cc(F)ccc23)c(C(F)(F)F)nn1Cc1ccc(C#N)cc1", "observed": "cell-free assay", "technique": "competition with immobilised ligand", "concentration": "1 µM", "remaining binding": "81%"}
{"Compound": "N[C@@H]1CCN(c2nccc(-c3cnn4ncccc34)n2)C1", "observed": "binding", "concentration": "1 µM", "remaining binding": "100%"}
{"Compound": "COc1ccc2c(c1)O[C@@H](c1ccc(OC)c(OC)c1)C[C@H]2NC(=O)C1(c2ccc3c(c2)OC(F)(F)O3)CC1", "observed": "cell-free assay", "technique": "competition with immobilised ligand", "concentration": "1 µM", "remaining binding": "97%"}
{"Compound": "CN(C)c1nccc(-c2cnn3ncccc23)n1", "observed": "binding", "concentration": "1 µM", "remaining binding": "75%"}
